Source: PMC9303693 (Journal of Clinical Pharmacology, 2022)
Values joined by “and” are separate entries in the source; they are usually repeats but may differ in a detail not shown here. Identical values can stand only once. Like-named read-outs stand apart in the source and are kept apart here. Marks after values point to notes of the source that are not given here.

What was measured:
[1] = type: in vivo, human; settings: for CL/F / Vd/F: acalabrutinib; for AUC: AUC0‐inf; for Vd/F: Vz/F; for half-life: t1/2, total plasma acalabrutinib; for Tmax: median (minimum, maximum)
[2] = Urinary excretion and renal clearance after a single 50-mg dose; type: in vivo, human; settings: for CL renal: human, urine, oral, 50 mg, mean renal clearance; for mean renal clearance: ACP-5862
Summary of the method: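 In study 2, a single oral 50-mg capsule was taken with ≈240 mL water after an overnight fast. Urine was collected predose, 0–4 h and 4–24 h post-dose and pooled per interval for each subject. Analytes were quantified by validated LC-MS/MS with deuterated internal standards over a nominal urine range of 5 to 5000 ng/mL.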

Safety evaluation = type: in vivo, human; settings: for Number (%) of subjects with TEAEs: single oral 50-mg dose
Summary of the method: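 After an overnight fast, subjects took a single oral 50-mg dose as capsules with ≈240 mL water on day 1. AEs were collected until follow-up contact 14 days post-dose. Safety monitoring covered concomitant medications, serial hematology, serum chemistry and urinalysis, vital signs, 12-lead ECGs and physical examinations. Findings were summarized descriptively.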

[3] = In vitro protein binding in human plasma; type: in vitro ADME; settings: human, plasma
human plasma [4] = assay: In vitro protein binding in human plasma; type: in vitro ADME; settings: for in vitro protein binding: human plasma
human serum albumin = human serum albumin (Homo sapiens, UniProt P02768); assay: In vitro protein binding in human serum albumin solution; type: in vitro ADME
Sequence of human serum albumin (P02768 25-609): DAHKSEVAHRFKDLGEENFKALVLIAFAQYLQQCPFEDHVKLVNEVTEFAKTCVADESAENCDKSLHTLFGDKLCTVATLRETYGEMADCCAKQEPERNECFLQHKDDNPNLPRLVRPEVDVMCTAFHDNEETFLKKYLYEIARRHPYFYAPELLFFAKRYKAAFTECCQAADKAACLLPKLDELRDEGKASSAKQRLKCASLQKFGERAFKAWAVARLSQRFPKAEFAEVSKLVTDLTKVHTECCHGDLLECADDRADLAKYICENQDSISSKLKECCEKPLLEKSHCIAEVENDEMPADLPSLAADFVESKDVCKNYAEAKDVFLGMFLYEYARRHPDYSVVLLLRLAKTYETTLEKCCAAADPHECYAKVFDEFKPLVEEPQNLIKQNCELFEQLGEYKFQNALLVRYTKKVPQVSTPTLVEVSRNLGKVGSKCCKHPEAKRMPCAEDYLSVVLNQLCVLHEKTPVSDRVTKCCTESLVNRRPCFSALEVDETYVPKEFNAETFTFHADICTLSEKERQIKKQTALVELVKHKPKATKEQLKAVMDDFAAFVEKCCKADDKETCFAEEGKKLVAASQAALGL

[5] = In vitro protein binding in α1-acid glycoprotein solution; type: in vitro ADME; settings: human
[6] = Earlier clinical studies of acalabrutinib; type: in vivo, human; settings: 400-mg vs 50-mg dose, healthy subjects (data on file)
[7] = cited from earlier work
[8] = cited from earlier work; remark: listed apart in the source
human plasma [9] = assay: Plasma protein binding in study 2 subjects; type: in vitro ADME
Summary of the method: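 Severe hepatic impairment and matched control subjects received a single oral 50-mg dose of the test compound after an overnight fast. Blood (4 mL) was drawn on day 1 at 0.863, 1.75 and 6.5 h post-dose. Binding of parent and active metabolite in the plasma was assessed by ultracentrifugation to estimate the unbound fraction.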

BTK = settings: cited from earlier work
[10] = both, human, plasma, po, 50 mg, single oral 50-mg dose, Control (n = 13), arithmetic mean (SD)
[11] = both, human, plasma, po, 50 mg, single oral 50-mg dose, Mild (n = 6), arithmetic mean (SD)
[12] = both, human, plasma, po, 50 mg, single oral 50-mg dose, Moderate (n = 6), arithmetic mean (SD)
[13] = human, plasma, po, 50 mg, single oral 50-mg dose, Severe (n = 8), arithmetic mean (SD)
[14] = plasma acalabrutinib, Mild vs normal hepatic function (reference)
[15] = plasma acalabrutinib, Moderate vs normal hepatic function (reference)
[16] = plasma acalabrutinib, Severe vs normal hepatic function (reference)
[17] = severe hepatic impairment, study 2
[18] = acalabrutinib, matched normal hepatic function subjects
[19] = acalabrutinib, subjects with severe hepatic impairment
[20] = subjects with severe hepatic impairment
[21] = healthy subjects (n = 17), relative to no pretreatment
[22] = healthy subjects, single 400-mg dose
[23] = ACP-5862/acalabrutinib, study 2, Control (n = 8), arithmetic mean (SD)
[24] = ACP-5862/acalabrutinib, study 2, Severe (n = 8), arithmetic mean (SD)
[25] = ACP-5862, severe hepatic impairment vs control subjects
[26] = plasma ACP-5862, ANOVA, exponentiated LSM, Control, n 8
[27] = plasma ACP-5862, Severe vs normal hepatic function (reference)

## CC#CC(=O)N1CCC[C@H]1c1nc(-c2ccc(C(=O)Nc3ccccn3)cc2)c2c(N)nccn12 [Acalabrutinib]
[1]; single oral 50-mg dose, Control (n = 13), arithmetic mean (SD)
  CL/F: 218.1 ± 103.1 ^a L/h
[1]; single oral 50-mg dose, Mild (n = 6), arithmetic mean (SD)
  CL/F: 156.6 ± 91.1 L/h
[1]; single oral 50-mg dose, Moderate (n = 6), arithmetic mean (SD)
  CL/F: 280.8 ± 372.7 L/h
[1]; single oral 50-mg dose, Severe (n = 8), arithmetic mean (SD)
  CL/F: 48.7 ± 30.7 L/h
[1]; single oral 50-mg dose, Severe (n = 8), arithmetic mean (SD), listed as acalabrutinib
  CL/F: 48.7 L/h
[1]; both, human, plasma, oral, 50 mg, LS Mean, plasma acalabrutinib, ANOVA, exponentiated LSM, Control, n 13
  AUC: 250 ng·h/mL
[1]; both, human, plasma, oral, 50 mg, LS Mean, plasma acalabrutinib, ANOVA, exponentiated LSM, Mild, n 6
  AUC: 366 ng·h/mL
[1]; both, human, plasma, oral, 50 mg, LS Mean, plasma acalabrutinib, ANOVA, exponentiated LSM, Moderate, n 6
  AUC: 326 ng·h/mL
[1]; both, human, plasma, oral, 50 mg, Cmax, LS Mean, plasma acalabrutinib, ANOVA, exponentiated LSM, Control, n 14
  Cmax: 152 ng/mL
[1]; both, human, plasma, oral, 50 mg, Cmax, LS Mean, plasma acalabrutinib, ANOVA, exponentiated LSM, Mild, n 6
  Cmax: 292 ng/mL
[1]; both, human, plasma, oral, 50 mg, Cmax, LS Mean, plasma acalabrutinib, ANOVA, exponentiated LSM, Moderate, n 6
  Cmax: 156 ng/mL
[1]; both, human, plasma, po, 50 mg, total plasma acalabrutinib, single oral 50-mg dose, Control (n = 13), geometric mean (geometric CV%)
  AUC: 250 ng·h/mL
[1]; both, human, plasma, po, 50 mg, total plasma acalabrutinib, single oral 50-mg dose, Mild (n = 6), geometric mean (geometric CV%)
  AUC: 366 ng·h/mL
[1]; both, human, plasma, po, 50 mg, total plasma acalabrutinib, single oral 50-mg dose, Moderate (n = 6), geometric mean (geometric CV%)
  AUC: 326 ng·h/mL
[1]; both, human, plasma, po, 50 mg, Cmax, total plasma acalabrutinib, single oral 50-mg dose, fasted, Control, normal hepatic function (n = 14), geometric mean (geometric CV%)
  Cmax: 152 ng/mL
[1]; both, human, plasma, po, 50 mg, Cmax, total plasma acalabrutinib, single oral 50-mg dose, fasted, Mild, Child-Pugh class A (n = 6), geometric mean (geometric CV%)
  Cmax: 292 ng/mL
[1]; both, human, plasma, po, 50 mg, Cmax, total plasma acalabrutinib, single oral 50-mg dose, fasted, Moderate, Child-Pugh class B (n = 6), geometric mean (geometric CV%)
  Cmax: 156 ng/mL
[1]; [10]
  Vd/F: 722 ± 520 L
  half-life: 2.2 ± 0.8 h
[1]; [11]
  Vd/F: 471 ± 222 L
  half-life: 2.3 ± 0.9 h
[1]; [12]
  Vd/F: 2140 ± 2720 L
  half-life: 7.9 ± 12.7 h
[1]; both, human, plasma, po, 50 mg, total plasma acalabrutinib, single oral 50-mg dose, Control (n = 14)
  Tmax: 0.6 h
[1]; both, human, plasma, po, 50 mg, total plasma acalabrutinib, single oral 50-mg dose, Mild (n = 6)
  Tmax: 0.8 h
[1]; both, human, plasma, po, 50 mg, total plasma acalabrutinib, single oral 50-mg dose, Moderate (n = 6)
  Tmax: 1 h
[1]; human, plasma, oral, 50 mg, LS Mean, plasma acalabrutinib, ANOVA, exponentiated LSM, Severe, n 8
  AUC: 1170 ng·h/mL
[1]; human, plasma, oral, 50 mg, Cmax, LS Mean, plasma acalabrutinib, ANOVA, exponentiated LSM, Severe, n 8
  Cmax: 726 ng/mL
[1]; human, plasma, po, 50 mg, total plasma acalabrutinib, single oral 50-mg dose, Severe (n = 8), geometric mean (geometric CV%)
  AUC: 1170 ng·h/mL
[1]; human, plasma, po, 50 mg, Cmax, total plasma acalabrutinib, single oral 50-mg dose, fasted, Severe, Child-Pugh class C (n = 8), geometric mean (geometric CV%)
  Cmax: 726 ng/mL
[1]; [13]
  Vd/F: 167 ± 70.3 L
  half-life: 2.7 ± 1.1 h
[1]; [14]
  AUC0‐inf GMR: Test/Reference: 146.2%
  Cmax GMR: Test/Reference: 191.3%
[1]; [15]
  AUC0‐inf GMR: Test/Reference: 130.5%
  Cmax GMR: Test/Reference: 102.2%
[1]; [16]
  AUC0‐inf GMR: Test/Reference: 467.3%
  Cmax GMR: Test/Reference: 476.2%
[1]; [17]
  increase of unbound acalabrutinib AUC0‐last compared with control subjects: 3.6 fold
  increase of unbound acalabrutinib Cmax compared with control subjects: 3.8 fold
[1]; single 50-mg dose, mild hepatic impairment
  increase of acalabrutinib Cmax compared with control subjects: 1.9 fold
[1]; single 50-mg dose, mild hepatic impairment (Child-Pugh class A)
  increase of acalabrutinib AUC compared with control subjects: 1.90 fold
[1]; single 50-mg dose, moderate hepatic impairment
  difference in acalabrutinib Cmax compared with control subjects: did not result in any appreciable difference
[1]; single 50-mg dose, moderate hepatic impairment (Child-Pugh class B)
  increase of acalabrutinib AUC compared with control subjects: 1.48 fold
[1]; total plasma acalabrutinib, single oral 50-mg dose, fasted, Moderate, Child-Pugh class B (n = 6), geometric mean (geometric CV%)
  Cmax: 155.7 (246.9) ng/mL
[1]; total plasma acalabrutinib, single oral 50-mg dose, Moderate (n = 6), geometric mean (geometric CV%)
  AUC0‐inf: 326.4 (177.9) ng • h/mL
[2]; [18]
  renal clearance as share of the systemic clearance: ≈ 0.5%
  CL renal: 21.2 mL/min
[2]; [19]
  renal clearance as share of the apparent systemic clearance: ≈ 1.7%
  CL renal: 12.9 mL/min
[2]; matched normal hepatic function subjects, 24-hour urine collection interval
  share of the 50‐mg oral dose excreted in urine: ≈ 0.6%
[2]; [20]
  share of the 50‐mg oral dose excreted in urine: approximately 1.8%
Safety evaluation; Control (n = 14)
  Number (%) of subjects with TEAEs: 0
Safety evaluation; Mild hepatic impairment (n = 6)
  Number (%) of subjects with TEAEs: 2 (33)
Safety evaluation; Moderate hepatic impairment (n = 6)
  Number (%) of subjects with TEAEs: 0
Safety evaluation; Overall (N = 34)
  Number (%) of subjects with TEAEs: 3 (9)
Safety evaluation; Severe hepatic impairment (n = 8)
  Number (%) of subjects with TEAEs: 1 (13)
Safety evaluation; single oral dose of 50 mg, healthy subjects and subjects with mild, moderate, or severe hepatic impairment
  tolerability: well tolerated
Safety evaluation; single oral dose of 50 mg, study 1 and study 2
  deaths, serious AEs, discontinuations due to AEs: no deaths, serious AEs, or subject discontinuations due to AEs
[3]
  fraction unbound: 0.025
Human plasma [4]; in humans (plasma)
  free fraction (percentage unbound): 2.5%
Human serum albumin
  fraction unbound: 0.063
[5]
  fraction unbound: 0.589
[6]
  clinical margin of safety for the 50‐mg dose, AUC0‐last: ~16 fold
  clinical margin of safety for the 50‐mg dose, Cmax: ≈ 7.5 fold
[7]
  mean elimination t1/2: ≈ 1 hour
[7]; [21]
  increase of mean plasma AUC0‐last in the presence of itraconazole: 5.1 fold
  increase of mean plasma Cmax in the presence of itraconazole: 3.9 fold
[7]; [22]
  mean AUC0‐last: 3966 ng·h/mL
  mean Cmax: 1672 ng/mL

## C=CC(=O)N1CCC[C@@H](n2nc(-c3ccc(Oc4ccccc4)cc3)c3c(N)ncnc32)C1 [ibrutinib]
[8]; mild hepatic impairment
  mean AUC, fold higher compared with healthy controls: 2.7 fold
[8]; moderate hepatic impairment
  mean AUC, fold higher compared with healthy controls: 8.0 fold
[8]; severe hepatic impairment
  mean AUC, fold higher compared with healthy controls: 9.5 fold

## CC#CC(=O)NCCCC(=O)c1nc(-c2ccc(C(=O)Nc3ccccn3)cc2)c2c(N)nccn12 [ACP‐5862]
[1]; [23]
  MR:AUC0‐inf (metabolite‐to‐parent ratio): 3.59 and 3.6 ± 0.9
  MR:AUC0‐last (metabolite‐to‐parent ratio): 3.1 ± 0.7
  MR:Cmax (metabolite‐to‐parent ratio): 1.15 and 1.1 ± 0.4
[1]; [24]
  MR:AUC0‐last (metabolite‐to‐parent ratio): 0.6 ± 0.4
  MR:Cmax (metabolite‐to‐parent ratio): 0.247 and 0.2 ± 0.1
[1]; [25]
  geometric mean ratio for AUC: 0.9
  geometric mean ratio for Cmax: 1.01
[1]; [26]
  AUC0‐inf, LS Mean: 817.0 ng·h/mL
  Cmax, LS Mean: 166.5 ng/mL
[1]; plasma ACP-5862, ANOVA, exponentiated LSM, Severe, n 6
  AUC0‐inf, LS Mean: 782.2 ng·h/mL
[1]; plasma ACP-5862, ANOVA, exponentiated LSM, Severe, n 8
  Cmax, LS Mean: 168.7 ng/mL
[1]; [27]
  AUC0‐inf GMR: Test/Reference: 95.7%
  Cmax GMR: Test/Reference: 101.4%
[2]; matched control subjects with normal hepatic function
  mean renal clearance: 605.3 mL/h
[2]; [20]
  mean renal clearance: 692.6 mL/h
[2]; ACP-5862 after 50-mg acalabrutinib, subjects with severe hepatic impairment
  amount of the metabolite excreted in urine: ≈ 0.415 mg
Human plasma [9]; healthy matched controls
  mean protein binding: ≈ 98%
Human plasma [9]; [20]
  mean protein binding: ≈ 94%
Human plasma [4]; plasma concentration 1 μM (0.482 μg/mL)
  in vitro protein binding: 98.7%
Human plasma [4]; plasma concentration 10 μM (4.82 μg/mL)
  in vitro protein binding: 98.6%
BTK
  potency for BTK inactivation relative to parent acalabrutinib: ≈ 50%
[7]; human, plasma
  share of total acalabrutinib‐related material in plasma: > 10%
